Experiments:
Influenza B virus [1] = assay: Antiviral activity against influenza B virus in MDCK cells assessed as reduction of virus-induced cytopathicity by MTS method; format: functional, organism-based
Influenza A virus [2] = assay: Antiviral activity against influenza H1N1 virus in MDCK cells assessed as reduction of virus-induced cytopathicity by visual cytopathic effect scoring method; format: functional, organism-based
Influenza A virus H3N2 [3] = assay: Antiviral activity against influenza H3N2 virus in MDCK cells assessed as reduction of virus-induced cytopathicity by visual cytopathic effect scoring method; format: functional, organism-based
Influenza A virus H3N2 [4] = assay: Antiviral activity against influenza H3N2 virus in MDCK cells assessed as reduction of virus-induced cytopathicity by MTS method; format: functional, organism-based
Influenza B virus [5] = assay: Antiviral activity against influenza B virus in MDCK cells assessed as reduction of virus-induced cytopathicity by visual cytopathic effect scoring method; format: functional, organism-based
Influenza A virus [6] = assay: Antiviral activity against influenza H1N1 virus in MDCK cells assessed as reduction of virus-induced cytopathicity by MTS method; format: functional, organism-based
[7] = Cytotoxicity against MDCK cells by MTS assay; format: cell-based, Canis lupus familiaris; details: dog
[8] = Cytotoxicity against MDCK cells assessed as drug level causing microscopically detectable alteration of normal cell morphology; format: cell-based, Canis lupus familiaris; details: dog
[9] = Cytotoxicity against african green monkey Vero cells assessed as drug level causing microscopically detectable alteration of normal cell morphology after 3 days; format: cell-based; details: chlorocebus sabaeus
How it was run: (§1)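 Serial compound dilutions added to confluent HeLa or Vero monolayers. MCC = minimum concentration causing microscopically detectable alteration of cell morphology after 3 days of incubation.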

[10] = Cytotoxicity against human HEL cells assessed as drug level causing microscopically detectable alteration of normal cell morphology after 3 days; format: cell-based
Sindbis virus = assay: Antiviral activity against Sindbis virus in african green monkey Vero cells assessed as protection against virus-induced cytopathicity; format: functional, organism-based
How it was run: (§2)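 Confluent cell monolayers inoculated with 100 CCID₅₀ virus. After 1-2 h adsorption, residual virus removed and cultures incubated with varying compound concentrations. Cytopathicity scored once it reached completion in untreated infected controls. EC₅₀ = dose reducing virus-induced cytopathogenicity by 50%.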

Human alphaherpesvirus 1 [11] = assay: Antiviral activity against thymidine kinase deficient and acyclovir resistant HSV1 KOS in human HEL cells assessed as protection against virus-induced cytopathicity; format: functional, organism-based; details: Human alphaherpesvirus 1, KOS
[12] = Cytotoxicity against human HeLa cells assessed as drug level causing microscopically detectable alteration of normal cell morphology after 3 days; format: cell-based; how it was run: as §1
Coxsackievirus B4 [13] = assay: Antiviral activity against Coxsackievirus B4 in human HeLa cells assessed as protection against virus-induced cytopathicity; format: functional, organism-based; details: Enterovirus B; how it was run: as §2
Human alphaherpesvirus 1 [14] = assay: Antiviral activity against HSV1 KOS in human HEL cells assessed as protection against virus-induced cytopathicity; format: functional, organism-based; details: Human alphaherpesvirus 1, KOS
[15] = tested on: Respiratory syncytial virus; assay: Antiviral activity against RSV Long in human HeLa cells assessed as protection against virus-induced cytopathicity; format: functional, organism-based; how it was run: as §2
Human alphaherpesvirus 2 = assay: Antiviral activity against HSV2 G in human HEL cells assessed as protection against virus-induced cytopathicity; format: functional, organism-based; details: Human alphaherpesvirus 2, strain G; how it was run: as §2
Human respirovirus 3 = assay: Antiviral activity against Parainfluenza virus type 3 in african green monkey Vero cells assessed as protection against virus-induced cytopathicity; format: functional, organism-based; details: Human respirovirus 3, Vero; how it was run: as §2
[16] = tested on: Vesicular stomatitis virus; assay: Antiviral activity against VSV in human HEL cells assessed as protection against virus-induced cytopathicity; format: functional, organism-based
Coxsackievirus B4 [17] = assay: Antiviral activity against Coxsackievirus B4 in african green monkey Vero cells assessed as protection against virus-induced cytopathicity; format: functional, organism-based; details: Enterovirus B; how it was run: as §2
Punta Toro virus = assay: Antiviral activity against Punta Toro virus in african green monkey Vero cells assessed as protection against virus-induced cytopathicity; format: functional, organism-based; how it was run: as §2
Vaccinia virus = assay: Antiviral activity against Vaccinia virus Lederle in human HEL cells assessed as protection against virus-induced cytopathicity; format: functional, organism-based; details: Orthopoxvirus vaccinia
[18] = molecular target: Human immunodeficiency virus type 1 reverse transcriptase (Human immunodeficiency virus 1, UniProt Q72547, K103N); assay: Inhibition of HIV1 reverse transcriptase p66/p51 K103N mutant; details: read-out: IC50
How it was run: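 Substrate was 0.5 µg poly(rA)/oligo(dT) 10:1 (0.3 µM 3′-OH ends) with 10 µM [³H]dTTP, at 37 °C. Acid-precipitable radioactivity was counted on GF/C filters after TCA washes.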

[19] = molecular target: Human immunodeficiency virus type 1 reverse transcriptase (Human immunodeficiency virus 1, UniProt Q72547); assay: Inhibition of HIV1 reverse transcriptase p66/p51; details: read-out: IC50
[20] = Cytotoxicity against feline CRFK cells by MTS assay; format: cell-based, Felis catus; details: cat
Felid alphaherpesvirus 1 = assay: Antiviral activity against Feline herpesvirus in feline […] cells assessed as inhibition of virus-induced cytopathicity; format: functional, organism-based
Feline coronavirus = assay: Antiviral activity against Feline coronavirus in feline […] cells assessed as inhibition of virus-induced cytopathicity; format: functional, organism-based; details: Alphacoronavirus 1
[21] = tested on: Vesicular stomatitis virus; assay: Antiviral activity against VSV in human HeLa cells assessed as protection against virus-induced cytopathicity; format: functional, organism-based
[22] = tested on: Mammalian orthoreovirus 1; assay: Antiviral activity against Reovirus 1 in african green monkey Vero cells assessed as protection against virus-induced cytopathicity; format: functional, organism-based; details: Mammalian orthoreovirus 1, Vero; how it was run: as §2

With `CC(N)C12CC3CC(CC(C3)C1)C2` (configuration not stated) [RIMANTADINE] the EC50 (Influenza B virus [1]) was > 100 µM, the EC50 (Influenza A virus [2]) was 45 µM and the EC50 (Influenza A virus H3N2 [3]) was > 100 µM. For the same compound, the EC50 (Influenza A virus H3N2 [4]) was > 100 µM, the EC50 (Influenza B virus [5]) was > 100 µM and the EC50 (Influenza A virus [6]; Influenza A virus, H1N1, MDCK) was 33.2 µM. For the same compound, the CC50 [7] was > 100 µM and the MCC [8] was > 100 µM.

For `NC(=O)c1ncn([C@@H]2O[C@H](CO)[C@@H](O)[C@H]2O)n1` [RIBAVIRIN], the EC50 (Influenza B virus [1]) was 4.8 µM, the MCC at 72 h [9] was > 250 µM and the MCC at 72 h [10] was > 250 µM. The EC50 (Sindbis virus) was 250 µM, the EC50 (Influenza A virus [2]) was 900 µM and the EC50 (Human alphaherpesvirus 1 [11]) was > 250 µM. For the same compound, the MCC at 72 h [12] was > 250 µM, the EC50 (Coxsackievirus B4 [13]) was 50 µM and the EC50 (Influenza A virus H3N2 [4]) was 8.1 µM. The EC50 (Human alphaherpesvirus 1 [14]) was > 250 µM, the EC50 (Influenza B virus [5]) was 4 µM and the EC50 [15] was 10 µM. The EC50 (Human alphaherpesvirus 2) was 250 µM, the EC50 (Influenza A virus [6]; mdck) was 8400 µM and the CC50 [7] was > 100 µM. The MCC [8] was > 100 µM, the EC50 (Human respirovirus 3) was > 50 µM and the EC50 [16] was 125 µM. The EC50 (Coxsackievirus B4 [17]) was ≥ 250 µM, the EC50 (Punta Toro virus) was 50 µM and the EC50 (Vaccinia virus) was 112 µM.

In the case of `Cc1cc(C)cc(S(=O)(=O)c2c(C(=O)N[C@@H](C)C(N)=O)[nH]c3ccc(Br)cc23)c1`, the IC50 [18] is reported as 1.5 µM and the IC50 [19] is reported as 0.013 µM.

Work on `Cc1cc(C)cc(S(=O)(=O)c2c(C(=O)N[C@H](C)C(N)=O)[nH]c3ccc(Cl)cc23)c1` yielded an IC50 [18] of 0.253 µM and an IC50 [19] of 0.017 µM.

For `O=c1[nH]c(=O)n([C@H]2C[C@H](O)[C@@H](CO)O2)cc1/C=C/Br` [BRIVUDINE], the MCC at 72 h [10] was > 250 µM, the EC50 (Human alphaherpesvirus 1 [14]) was 0.02 µM and the EC50 (Human alphaherpesvirus 2) was 29 µM. For the same compound, the EC50 [16] was > 250 µM and the EC50 (Vaccinia virus) was 4 µM.

`Cc1cc(C)cc(S(=O)(=O)c2c(C(=O)N[C@H](C)CC(N)=O)[nH]c3ccc(Cl)cc23)c1` gave an IC50 [18] of 1.42 µM and an IC50 [19] of 0.147 µM.

Compound `Cc1cc(C)cc(S(=O)(=O)c2c(C(=O)N[C@@H](C)C(N)=O)[nH]c3ccc(Cl)cc23)c1` has an IC50 [18] of 1.01 µM and an IC50 [19] of 0.026 µM.

For `Cc1cc(C)cc(S(=O)(=O)c2c(C(=O)N[C@H](C)C(N)=O)[nH]c3ccc(Br)cc23)c1`, the IC50 [18] was 0.324 µM and the IC50 [19] was 0.016 µM.

`Cc1cc(C)cc(S(=O)(=O)c2c(C(=O)N[C@@H](C)CC(N)=O)[nH]c3ccc(Cl)cc23)c1` showed an IC50 [18] of 1.34 µM and an IC50 [19] of 0.315 µM.

With `Nc1nc2c(ncn2COC(CO)CO)c(=O)[nH]1` [GANCICLOVIR] the MCC at 72 h [10] was > 100 µM, the CC50 [20] was > 100 µM and the EC50 (Felid alphaherpesvirus 1) was 1.2 µM. The EC50 (Human alphaherpesvirus 2) was 0.2 µM, the EC50 (Feline coronavirus) was > 100 µM and the EC50 [16] was > 100 µM. The EC50 (Vaccinia virus) was > 100 µM.

With `Nc1ncnc2c1ncn2C[C@H](O)CO` [(S)-DHPA] the MCC at 72 h [9] was > 250 µM, the EC50 [21] was > 250 µM and the EC50 (Sindbis virus) was > 250 µM. For the same compound, the EC50 [22] was > 250 µM, the MCC at 72 h [12] was > 250 µM and the EC50 (Coxsackievirus B4 [13]) was > 250 µM. For the same compound, the EC50 [15] was > 250 µM, the EC50 (Human respirovirus 3) was > 250 µM and the EC50 (Coxsackievirus B4 [17]) was > 250 µM. The EC50 (Punta Toro virus) was > 250 µM.

With `NC12CC3CC(CC(C3)C1)C2` [AMANTADINE] the EC50 (Influenza B virus [1]) was > 100 µM, the EC50 (Influenza A virus [2]) was > 100 µM and the EC50 (Influenza A virus H3N2 [3]) was 100 µM. For the same compound, the EC50 (Influenza A virus H3N2 [4]) was 75.3 µM, the EC50 (Influenza B virus [5]) was > 100 µM and the EC50 (Influenza A virus [6]; Influenza A virus, H1N1, MDCK) was > 100 µM. The CC50 [7] was > 100 µM and the MCC [8] was > 100 µM.

In the case of `Nc1ccn(C[C@@H](CO)OCP(=O)(O)O)c(=O)n1` [CIDOFOVIR], the MCC at 72 h [10] is reported as > 250 µM, the EC50 (Human alphaherpesvirus 1 [11]) is reported as 1 µM and the EC50 (Human alphaherpesvirus 1 [14]) is reported as 2 µM. The EC50 (Human alphaherpesvirus 2) was 1 µM, the EC50 [16] was > 250 µM and the EC50 (Vaccinia virus) was 20 µM.

Source: ChEMBL document CHEMBL1153955, “Indolylarylsulfones bearing natural and unnatural amino acids. Discovery of potent inhibitors of HIV-1 non-nucleoside wild type and resistant mutant strains reverse transcriptase and coxsackie B4 virus” (J Med Chem, 2009)
